Insulin prom act – TRM-6 insulin promoter activation; AID 1296; TRM-6 cells, insulin promoter eGFP reporter, imaging; plate-scaled: unstimulated 0, stimulated control 100; activation, % at 2 µM; 130,000 compounds, 0.81% hits;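 active = activation at 2 µM above a set limit, confirmed on inspection of the cell images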;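 also: share of cells whose green reporter signal exceeds an intensity cutoff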
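material = TRM-6 human fetal islet cells, insulin promoter–eGFP reporter | input = 1,000 TRM-6 cells seeded per well | benchmarks = stimulated versus unstimulated wells as plate controls | measured by = automated fluorescence imaging of paraformaldehyde-fixed, Hoechst-counterstained cells, green channel | schedule = compound exposure 48 h, 37 °C | reagent = tamoxifen at 0.75 µM added at seeding for reporter induction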
Active calls of the source: *. The full list was thinned out, with hits kept by preference.

SMILES	Insulin prom act
COc1ccc(N2C(=O)CC(N3CCOCC3)C2=O)cc1 (stereo not given)	0
CCn1ncc(Br)c1C(=O)Nc1ccc(F)c([N+](=O)[O-])c1	238
O=C(Nc1ccc(Cl)cn1)c1ccc(COCC(F)(F)C(F)F)o1	0
CCc1ccc(S(=O)(=O)/N=C2\C=CC(=O)c3ccccc32)cc1	327*
O=C(c1cc2sccc2n1Cc1ccccc1)N1CCN(c2nc3ccccc3s2)CC1	0
Nc1nnc(C(c2ccccc2)c2ccccc2)s1	0
CCN(CC)CCn1c2ccccc2c2cnc(N)c(C#N)c21	-3
Cc1cc(C)cc(OCC(=O)NC2=NCCS2)c1	-8
O=C(OCc1cccs1)c1ccccc1NS(=O)(=O)c1ccc2c(c1)OCCO2	8
CC1=CC(C)(C)N2C(=O)C3(N=C(N)NC(Nc4ccccc4)=N3)c3cc(C)cc1c32 (stereo not given)	481*
COC(=O)CSc1nc(-c2ccccc2)nc2ccccc12	-5
CCC(NC(=O)c1ccc([N+](=O)[O-])cc1[N+](=O)[O-])c1ccccc1 (stereo not given)	80*
Cc1nn(-c2nnc(NC3CCCCC3)nn2)c(C)c1Br	8
COc1ccc(NC(=O)CSc2nnnn2C)cc1	-7
Cc1c(Cl)c([N+](=O)[O-])nn1Cc1ccc(C(=O)Nc2ccc(Cl)cn2)o1	3
C[C@@H]1NC(=O)[C@H](CCCN=C(N)N)NC(=O)c2cc([N+](=O)[O-])cc(I)c2OCC[C@@H](C(=O)NC(CC(=O)O)C(N)=O)NC1=O (stereo not given in full)	-9
CCNC(=O)c1c(C)nc2ccccn12	0
CCOC(=O)c1cc(C(C)(C)C)oc1CNC(=O)c1c(C)oc2c1CCCC2	493*
Cc1cccc(OCCCC(=O)NC(C)c2ccccc2)c1 (stereo not given)	85*
COc1ccc(/C=C/C(=O)NCCSCc2ccco2)cc1	0
COc1ccc(CCn2c(C)nc3c(c(=O)c4ccccc4n3C)c2=O)cc1	-3
COc1cc2c3nnc(-c4ccc(F)cc4)c-3cn(Cc3cccc(F)c3)c2cc1OC	809*
O=C(N1CCOCC1)C1(c2ccccc2)CCCCC1	0
Cc1ccc(C)c(NC(=O)CSc2nc3ccc(N4C(=O)c5ccccc5C4=O)cc3s2)c1	3
Nc1ccc2c(c1)C(=O)C(=O)c1ccccc1-2	239*
SMILES	Insulin prom act
O=C1c2cccnc2C(O)N1Cc1ccc(F)cc1 (stereo not given)	6
O=[N+]([O-])c1ccc(Cc2nnc(-c3ccccc3Cl)o2)cc1	344*
O=C(/C=C/c1c(Cl)cccc1Cl)NCCc1ccccc1	9
COC(=O)Cn1ncc(N2C3CC(CC(C)(C)C3)C2C)c(Cl)c1=O (stereo not given)	3
Cc1ccc(NC(=O)COC(=O)CCC(=O)c2cccs2)cc1	8
CCOc1ccc(OCCN2CCCCC2)cc1	-62
Cc1ccc(-c2cccc(NC(=O)C3C(C(=O)O)[C@@H]4C=C[C@H]3C4)c2)o1 (stereo not given in full)	154*
O=C(O)Cc1cc(C(=O)Nc2ccc(Br)cc2)sc1-c1ccccc1	-8
CC[n+]1c(/C=C/N(C)c2ccccc2)oc2ccc(F)cc21	6
CC(=O)C1=C(c2ccccc2)OC(N)=C(C#N)C1c1ccc(O)cc1 (stereo not given)	-9
CCC(CC)NC(=O)COC(=O)c1cccc(C)c1O	-1
O=C1C(=O)c2ccc(-c3ccccc3)cc2-c2ccccc21	-27
Cc1nn2c(-c3ccccc3)nnc2c2ccccc12	450*
COc1ccc(/C=C/c2ccncc2)cc1	-8
CN1/C(=N\O)c2cccc3cccc1c23	7
CCOC(=O)c1nnn(CC(=O)N2N=C(c3ccc(Cl)cc3)CC2c2ccccc2)c1C(=O)OCC (stereo not given)	48
O=C(Nc1cc(S(=O)(=O)N2CCCC2)ccc1OCC(F)(F)F)c1ccc(F)cc1	-7
O=C(COC(=O)CNC(=O)c1ccc(Cl)cc1)Nc1ccc(Cl)cc1C(F)(F)F	-3
O=C(Nc1cc(Cl)cc(Cl)c1)c1cccc(OC(F)F)c1	4
O=C1CCCCCC1C1(O)C(=O)Nc2ccccc21 (stereo not given)	-9
CC(C)c1cc(NC(=O)CSc2nnc(-c3ccccc3F)n2C)on1	-6
Cc1cc(C)cc(COn2ccnc2)c1	-68
CC(C)NC(=O)c1ccccc1NC(=O)CN(c1ccc2c(c1)OCO2)S(C)(=O)=O	-7
CCOC(=O)C(/C=C(\C#N)C(=O)OCC)=C(/N)N1CCN(c2ccccc2)CC1	-7
COc1ccc(OC)c(CNC(=O)C2CCN(S(C)(=O)=O)CC2)c1	146
SMILES	Insulin prom act
Cn1c(=O)c2c(nc(CN3CCN(Cc4ccccc4)CC3)n2Cc2ccccc2)n(C)c1=O	-80
Cc1cc2cc(CNC(=O)Nc3ccccc3)ccc2[nH]1	0
Cc1oc(-c2ccccc2F)nc1CN1CCC(C(=O)NC2CCCc3ccccc32)CC1 (stereo not given)	-86
O=C1/C(=C/c2ccc(N3CCCC3)cc2)NC(=S)N1C1CC1	186*
COc1cccc(N/C=C/C(=O)c2ccc(Br)cc2)c1	4
CCN(CC)CCOc1cccc(C(C)C)c1	9
Cc1cc(N2CC(C(=O)NCc3cccs3)CC2=O)ccc1C(C)C (stereo not given)	0
CCCCc1ccc(S(=O)(=O)N2CCN(C(=O)c3ccco3)CC2)cc1	7
CN1c2cccc3cccc(c23)N(C)C1(C)C	6
COC(=O)C1CCCN1C(=O)COc1ccc(Br)cc1Cl (stereo not given)	438*
NC(=O)C1CCN(C(=O)c2ccco2)CC1	-5
Cc1occc1C(=O)N1CCN(Cc2ccccc2)CC1	0
Cc1cc(NC(=O)c2cnn3c(C(F)F)cc(-c4ccccc4)nc23)no1	9
CCn1c(CSCc2ccc(F)cc2)nnc1SCC(=O)N1CCN(c2ccccc2)CC1	95*
C=CCOc1c(CNc2cccc(C(=O)O)c2)cccc1OCC	3
COc1ccc(/C=C/C2=NN(Cc3ccccc3)C(=O)CC2)cc1	388*
N#Cc1c(-c2cccs2)cc(C2CC2)nc1SCC(N)=O	-9
COc1ccc(S(=O)(=O)NC2CCCCC2)c(C)c1C	10
Cc1ccc(NS(=O)(=O)c2cccc(C(=O)Nc3cc(C)on3)c2)cc1	369*
COc1ccc(C2=CC(=O)OC(C)(c3ccccc3)O2)cc1 (stereo not given)	-2
O=C(COC(=O)CNS(=O)(=O)c1cccc(Br)c1)NC(=O)Nc1ccc2c(c1)OCCO2	400*
CC(=O)N(CC(C)(C)CC=C(C)C)c1ccccc1	-65
O=C(COc1cccc(Cl)c1)Nc1ccc(N2CCOCC2)cc1	0
Nc1cc(Oc2ccc(F)cc2F)cc([N+](=O)[O-])c1	-7
CC(=O)Nc1cccc(NC(=O)CSc2nnnn2C(C)C)c1	3
O=C(CSc1nnnn1C1CCCCC1)NCc1cccc(C(=O)O)c1	-3
CCOC(=O)CNC(=O)Nc1ccccc1C(=O)OC	-6

Source: PubChem (Columbia University Molecular Screening Center)
